Rows were chosen to be rich in hits. Some 5.5% of all compounds tested hit in one or more screens of this group.
KCC2 mod: modulators of human KCC2 chloride dependent transport; KCC2 cells, thallium flux FluoZin-2 fluorescence; B-score of Tl+ flux slope (higher = more flux/activation; lower = inhibition) at 10 µM; 190,000 compounds, 2.2% hits;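 active = thallium flux slope and its plate-corrected score both differing from the plate sample mean at a set confidence after two filtering rounds, in either direction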;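 also: slope of fluorescence scaled to starting intensity during 10 to 20 s after thallium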
Target sequence (Q9H2X9 whole entry, looked up): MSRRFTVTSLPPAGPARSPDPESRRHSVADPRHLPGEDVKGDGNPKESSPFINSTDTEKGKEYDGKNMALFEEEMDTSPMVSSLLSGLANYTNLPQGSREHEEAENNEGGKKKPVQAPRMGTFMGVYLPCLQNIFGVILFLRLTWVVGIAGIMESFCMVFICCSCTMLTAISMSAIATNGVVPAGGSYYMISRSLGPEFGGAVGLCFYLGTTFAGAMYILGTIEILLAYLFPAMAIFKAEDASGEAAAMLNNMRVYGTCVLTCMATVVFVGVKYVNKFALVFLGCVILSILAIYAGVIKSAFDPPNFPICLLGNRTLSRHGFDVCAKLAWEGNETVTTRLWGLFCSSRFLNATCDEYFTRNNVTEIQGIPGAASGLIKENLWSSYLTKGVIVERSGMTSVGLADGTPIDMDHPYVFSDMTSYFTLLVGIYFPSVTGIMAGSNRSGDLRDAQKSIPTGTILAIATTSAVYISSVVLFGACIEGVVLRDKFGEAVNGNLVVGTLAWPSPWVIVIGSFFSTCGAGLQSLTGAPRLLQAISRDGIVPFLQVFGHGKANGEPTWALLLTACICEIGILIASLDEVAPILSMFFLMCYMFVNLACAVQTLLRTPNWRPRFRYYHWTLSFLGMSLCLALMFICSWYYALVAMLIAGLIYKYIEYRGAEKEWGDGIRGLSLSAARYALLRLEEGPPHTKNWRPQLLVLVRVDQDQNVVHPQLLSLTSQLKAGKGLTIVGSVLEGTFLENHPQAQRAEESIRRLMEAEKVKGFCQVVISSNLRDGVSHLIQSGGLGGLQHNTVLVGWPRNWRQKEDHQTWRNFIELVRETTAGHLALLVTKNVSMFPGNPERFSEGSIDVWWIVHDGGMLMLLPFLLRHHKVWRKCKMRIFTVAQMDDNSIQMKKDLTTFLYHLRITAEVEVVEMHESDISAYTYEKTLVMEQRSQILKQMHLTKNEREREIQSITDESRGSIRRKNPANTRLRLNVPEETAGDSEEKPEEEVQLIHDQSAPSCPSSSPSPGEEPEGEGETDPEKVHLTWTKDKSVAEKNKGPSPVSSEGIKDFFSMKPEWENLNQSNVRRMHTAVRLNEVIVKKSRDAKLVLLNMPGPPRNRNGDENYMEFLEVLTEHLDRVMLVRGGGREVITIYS
RAM inhibit: yeast RAM network inhibition | 190,000 compounds, 1.8% hits | S. cerevisiae dse1pr::URA3 reporter, 5-FOA growth OD615, 2 d; analog-sensitive cbk1-as2 kinase mutant strain | AID 868 | inhibition, % at 50 µM;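 active = inhibition above a set limit, 3 SD over mean compound inhibition, cut at about 8.4% in these data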;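 also: 0% = DMSO-only wells with no growth and 100% = 10 µM 1-NA-PP1 full growth; inhibition rescues growth on 5-FOA so higher OD means more RAM inhibition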
Yeast growth inh: yeast BB579 growth reduction in restrictive medium | S. cerevisiae BB579 growth, OD615, 48 h | inhibition, % at 10 µM | 140,000 compounds, 0.51% hits | AID 804;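 active = inhibition above a set limit, 3 SD over the mean compound inhibition, cut at about 44% in these data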
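Test system: Saccharomyces cerevisiae DeaD strain BB579, replicative lifespan model yeast | Buffer or medium: Restrictive CSMM-D medium | Doses: One dose, 10 µM compound with 0.25% DMSO | Incubation: 48 h exposure, 30 °C | Detection: Culture absorbance at 615 nm | Control set: Amphotericin B at 10 µg/mL as positive control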
Yeast lifespan up: yeast lifespan extension. 130,000 compounds, 0.68% hits. inhibition of the nicotinamide effect, % at 10 µM. AID 775. S. cerevisiae growth with nicotinamide, OD615; deaD strain in restrictive glucose medium;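 active = inhibition above a set limit, placed 3 SD over the median of all compounds, cut at about 26% in these data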;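 also: 0% = nicotinamide-treated wells and 100% = cells grown without nicotinamide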
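System: DeaD-strain S. cerevisiae / Buffer or medium: CSMM-D, restrictive glucose (dextrose) synthetic minimal medium / Probe or stimulus: nicotinamide, 1.5 mM, co-present with compound / Compound: one concentration, 10 µM, DMSO 0.25% / Incubation: 48 h compound exposure at 30 °C, humidified / Technique: optical density (absorbance) at 615 nm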
WT yeast gro inh: growth inhibition of WT yeast, mitochondrial fusion screen; inhibition, % at 10 µM; AID 1362; mitochondrial fusion phenotypic screen, WT strain; 190,000 compounds, 2.1% hits; in the data active = inhibition above about 58%; tested in S. cerevisiae
RAM efflux-def: restores 5-FOA growth of efflux-deficient yeast; 1,200 tested, under 10 active; AID 1305; max inhibition, %; shares compounds with RAM inhibit; S. cerevisiae efflux-deficient reporter strain, 5-FOA growth OD615, 2 days; call rule not given here;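 also: plate controls were vehicle for no effect and reference inhibitor for full effect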
The depositor's hits bear a star.

For C=C1C/C(=C/C)C(=O)O[C@@H]2CCN3CC=C(COC(=O)[C@]1(C)O)[C@H]23 the results were KCC2 mod 0.17.
O=C1NC(=S)NC(=O)C1=Cc1cccc2cc3ccccc3cc12 was read as KCC2 mod 0.033.
For CC(C)CCN(N=O)[C@@H](Cc1ccccc1)CN(N=O)[C@@H](Cc1ccccc1)CN(C)N=O the results were KCC2 mod -4.1*, RAM inhibit 20*, WT yeast gro inh 5 and RAM efflux-def 8.
Screening O=c1c2ccc(Cl)cc2[nH]c(=S)n1-c1cccnc1 returned KCC2 mod 3.9, RAM inhibit 16*, WT yeast gro inh 1 and RAM efflux-def 2.
For CCC(=O)Oc1ccc(C(=O)Nc2cccc(C(=O)c3ccccc3)c2)cc1 the results were KCC2 mod -1, RAM inhibit 12*, Yeast growth inh -41, Yeast lifespan up 3, WT yeast gro inh 8 and RAM efflux-def 0.
O=c1c2ccccc2[nH]c(=S)n1-c1cccnc1 was read as KCC2 mod 0.36.
`CC1(C)OC(c2ccccc2)=C/C(=C/C=C2C(=O)NC(=S)NC2=O)O1` gave KCC2 mod -1.6, RAM inhibit 18*, WT yeast gro inh -11 and RAM efflux-def 6.
Cc1nn(Cc2ccccc2)c(Cl)c1C(=O)OC(C)C(=O)Nc1ccc(F)cc1Cl (stereo unspecified) was read as KCC2 mod -1.5, RAM inhibit 6, Yeast growth inh -14, Yeast lifespan up -2 and WT yeast gro inh 12.
For CN(C)C(=S)SSC(=S)N(C)C the results were KCC2 mod 0.58, RAM inhibit -2 and WT yeast gro inh 95.
`O=C(COc1ccccc1)c1cn(Cc2ccccc2)c2ccccc12` gave KCC2 mod -0.57, RAM inhibit 12*, Yeast growth inh -25, Yeast lifespan up 0, WT yeast gro inh -2 and RAM efflux-def 5.
COc1ccc(N2C(=O)CC(N3CC=C(c4ccccc4)CC3)C2=O)cc1 (stereo unspecified) was read as KCC2 mod -0.52, RAM inhibit 1, Yeast growth inh -51, Yeast lifespan up 4 and WT yeast gro inh 6.
Screening O=C(Nc1cccc(C(F)(F)F)c1)c1cccn(Cc2ccc3c(c2)OC(F)(F)O3)c1=O returned RAM inhibit 14*, Yeast growth inh -72, Yeast lifespan up -13, WT yeast gro inh 43 and RAM efflux-def 3.
`Cc1cccc(C)c1NC(=O)c1cccn(Cc2ccc3c(c2)OC(F)(F)O3)c1=O` gave RAM inhibit 1, Yeast growth inh -37, Yeast lifespan up -17 and WT yeast gro inh 61*.
Screening O=C(c1ccco1)c1cn(Cc2ccccc2Cl)c2ccccc12 returned RAM inhibit 18*, Yeast growth inh -29, Yeast lifespan up -9, WT yeast gro inh 41 and RAM efflux-def 4.
CC1(C)C2CC=C(CN3CCOCC3)C1C2 (stereo unspecified) was read as KCC2 mod -0.011, RAM inhibit -1, Yeast growth inh -23, Yeast lifespan up -7 and WT yeast gro inh 13.
`c1ccc2c(CNC3CCCCCC3)c[nH]c2c1` gave KCC2 mod -0.2, RAM inhibit 1, Yeast growth inh -38, Yeast lifespan up -4 and WT yeast gro inh 9.
CN(C[C@H](Cc1ccccc1)N(C[C@H](Cc1ccccc1)N(CCC(C)(C)C)N=O)N=O)N=O was read as KCC2 mod -3.2, RAM inhibit 13*, WT yeast gro inh 14 and RAM efflux-def 3.
Screening CC(C)Oc1cccc(NC(=O)c2cccn(Cc3ccc4c(c3)OC(F)(F)O4)c2=O)c1 returned KCC2 mod -0.13, RAM inhibit 13*, Yeast growth inh -74, Yeast lifespan up -4, WT yeast gro inh 15 and RAM efflux-def 1.
`CCOC(=O)Cc1csc(NC(=O)c2c(O)c3ccccc3n(CCC(C)C)c2=O)n1` gave KCC2 mod -0.44, RAM inhibit 12*, WT yeast gro inh -6 and RAM efflux-def 3.
CC(C)N1C(=O)NC(=O)C2(Cc3cc([N+](=O)[O-])ccc3N(C)C2c2ccccc2)C1=O (stereo unspecified) was read as KCC2 mod 0.093, RAM inhibit -1, Yeast growth inh -6, Yeast lifespan up -7 and WT yeast gro inh 25.
COc1cccc(NP(=O)(Oc2ccccc2Cl)Oc2ccccc2Cl)c1 was read as KCC2 mod 0.76, RAM inhibit 13*, Yeast growth inh -28, Yeast lifespan up 11, WT yeast gro inh 40 and RAM efflux-def 2.
CCC(=NCCO)c1c(O)n(C2CCCCC2)c(=O)[nH]c1=O was read as RAM inhibit 1, Yeast growth inh -12, Yeast lifespan up -2 and WT yeast gro inh 0.
c1ccc2c(c1)[nH]c1cnccc12 was read as KCC2 mod -0.32, RAM inhibit 2, Yeast growth inh -42, Yeast lifespan up 6 and WT yeast gro inh 10.
`O=C(c1ccco1)c1cn(Cc2ccccc2)c2ccccc12` gave KCC2 mod -0.82, RAM inhibit 6, Yeast growth inh -1, Yeast lifespan up -10 and WT yeast gro inh 27.
`CN1/C(=C\C=C2C(=O)NC(=S)NC2=O)C(C)(C)c2ccccc21` gave KCC2 mod -4.6*, RAM inhibit 11*, WT yeast gro inh 15 and RAM efflux-def 5.
COc1ccc(C)cc1NC(=O)c1c(C)nn(Cc2ccccc2)c1Cl was read as KCC2 mod -0.077, RAM inhibit 13*, Yeast growth inh -46, Yeast lifespan up -5, WT yeast gro inh 25 and RAM efflux-def 3.
`COC(=O)C1=C(N)Oc2cc(C)oc(=O)c2C12C(=O)Nc1ccccc12` (stereo unspecified) gave KCC2 mod 0.58, RAM inhibit 3 and WT yeast gro inh -1.

Screening data deposited in PubChem BioAssay by several laboratories.
